{"source": "ChEMBL document CHEMBL3243961", "about": "“Synthesis and biological activity of 8-arylergolines” (1977)", "key": {"Rattus norvegicus [1]": {"tested_on": "Rattus norvegicus", "assay": "Antidepressant activity in rat assessed as antimuricidal activity at 0.625 mg/kg, ip", "assay_type": "functional, organism-based", "set-up": "dose 0.625 mg/kg"}, "Rattus norvegicus [2]": {"species": "Rattus norvegicus", "assay": "Oxytocic activity in rat uterus smooth muscle up to 10 ug/ml", "assay_type": "functional, tissue-based", "conditions": "Muscle tissue"}, "Rattus norvegicus [3]": {"tested_on": "Rattus norvegicus", "assay": "Antidepressant activity in rat assessed as antimuricidal activity at 10 mg/kg, ip", "assay_type": "functional, organism-based", "set-up": "dose 10 mg/kg", "in_short": "(§1)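 Rats screened in an antimuricidal (mouse-killing) test, used as a possible indicator of antidepressant activity.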"}, "Rattus norvegicus [4]": {"tested_on": "Rattus norvegicus", "assay": "Decrease in prolactin level in rat serum at 1 mg, ip by radioimmunoassay", "assay_type": "functional", "in_short": "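Rats received test compound ip at 1 mg per rat. Serum prolactin was then measured by radioimmunoassay, and the result was expressed as the percent drop in serum prolactin.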"}, "[5]": {"target": "Serotonin (5-HT) receptor (Rattus norvegicus) (UniProt P35563+P35365+P32305+P31388+Q9JJ16+P28564+P30994+Q62758+P08909+P14842+P30940+P35364+P19327+P28565)", "assay": "Inhibition of 5-HT receptor in rat stomach fundus relative to methysergide", "assay_type": "tissue-based"}, "[6]": {"target": "T1, Adrenergic receptor alpha (Rattus norvegicus) (UniProt P15823+P23944+P43140+P22086+P19328+P22909)", "assay": "Blockade of alpha-adrenoceptor in rat aorta", "assay_type": "tissue-based"}, "Rattus norvegicus [7]": {"tested_on": "Rattus norvegicus", "assay": "Antidepressant activity in rat assessed as antimuricidal activity at 5 mg/kg, ip", "assay_type": "functional, organism-based", "set-up": "dose 5 mg/kg", "in_short": "as §1"}, "[8]": {"target": "T1, Adrenergic receptor alpha (Rattus norvegicus)", "assay": "Blockade of alpha-adrenoceptor in rat aorta assessed as rightward shift in norepinephrine dose response curve", "assay_type": "tissue-based"}, "Rattus norvegicus [9]": {"tested_on": "Rattus norvegicus", "assay": "Antidepressant activity in rat assessed as antimuricidal activity at 20 mg/kg, ip", "assay_type": "functional, organism-based", "set-up": "dose 20 mg/kg", "in_short": "as §1"}, "Rattus norvegicus [10]": {"tested_on": "Rattus norvegicus", "assay": "Decrease in prolactin level in rat serum at 10 ug, ip by radioimmunoassay", "assay_type": "functional"}}, "note": "Active and inactive are the calls of the source. The rule behind the calls is not given here.", "data": [{"smiles": "CN1CCC=C2c3cccc4[nH]cc(c34)CC21", "note": "(racemic)", "values": [{"measurement": "Activity", "setting": "Rattus norvegicus [1]", "result": "Active"}]}, {"smiles": "Cc1ccc([C@@H]2C=C3c4cccc5c4[C@@H](CN5)C[C@H]3N(C)C2)cc1", "values": [{"measurement": "Activity", "setting": "Rattus norvegicus [2]", "result": "inactive"}]}, {"smiles": "CN1CC(c2ccc(O)cc2)C=C2c3cccc4c3[C@@H](CN4)C[C@H]21", "note": "(stereo partly drawn)", "values": [{"measurement": "Activity", "setting": "Rattus norvegicus [2]", "result": "inactive"}]}, {"smiles": "CN1C[C@@H](c2ccccc2)C=C2c3cccc4c3[C@@H](CN4)C[C@H]21", "values": [{"measurement": "Activity", "setting": "Rattus norvegicus [2]", "result": "inactive"}]}, {"smiles": "COc1ccc([C@H]2C=C3c4cccc5c4[C@@H](CN5)C[C@H]3N(C)C2)cc1", "values": [{"measurement": "Activity", "setting": "Rattus norvegicus [2]", "result": "inactive"}]}, {"smiles": "CN1C[C@H](c2ccccc2)C=C2c3cccc4c3[C@@H](CN4)C[C@H]21", "values": [{"measurement": "Activity", "setting": "Rattus norvegicus [2]", "result": "inactive"}]}, {"smiles": "COc1ccc([C@@H]2C=C3c4cccc5[nH]cc(c45)C[C@H]3N(C)C2)cc1.O=C(O)/C=C\\C(=O)O", "values": [{"measurement": "Activity", "setting": "Rattus norvegicus [3]", "result": "Active"}, {"measurement": "Activity", "setting": "Rattus norvegicus [2]", "result": "inactive"}, {"measurement": "inhibition (INH)", "setting": "Rattus norvegicus [4]", "result": 81, "unit": "%"}, {"measurement": "5-HT antagonist potency relative to methysergide", "setting": "[5]", "result": 100, "unit": "%"}, {"measurement": "inhibition", "setting": "[6]", "result": "Active"}]}, {"smiles": "CN1CC(c2ccc(Cl)cc2)C=C2c3cccc4c3[C@@H](CN4)C[C@H]21", "note": "(stereo partly drawn)", "values": [{"measurement": "Activity", "setting": "Rattus norvegicus [2]", "result": "inactive"}]}, {"smiles": "CN1C[C@H](c2ccc3c(c2)OCO3)C=C2c3cccc4c3[C@@H](CN4)C[C@H]21", "values": [{"measurement": "Activity", "setting": "Rattus norvegicus [2]", "result": "inactive"}]}, {"smiles": "CN1C[C@H](c2ccccc2)C=C2c3cccc4[nH]cc(c34)C[C@H]21.O=C(O)/C=C\\C(=O)O", "values": [{"measurement": "Activity", "setting": "Rattus norvegicus [2]", "result": "inactive"}, {"measurement": "inhibition (INH)", "setting": "Rattus norvegicus [4]", "result": 71, "unit": "%"}, {"measurement": "5-HT antagonist potency relative to methysergide", "setting": "[5]", "result": 50, "unit": "%"}, {"measurement": "Activity", "setting": "Rattus norvegicus [7]", "result": "Active"}, {"measurement": "fold change (FC)", "setting": "[8]", "result": 2}]}, {"smiles": "CN1C[C@@H](c2ccccc2)C=C2c3cccc4[nH]cc(c34)C[C@H]21.O=C(O)/C=C\\C(=O)O", "values": [{"measurement": "Activity", "setting": "Rattus norvegicus [2]", "result": "inactive"}, {"measurement": "inhibition (INH)", "setting": "Rattus norvegicus [4]", "result": 88, "unit": "%"}, {"measurement": "5-HT antagonist potency relative to methysergide", "setting": "[5]", "result": 10, "unit": "%"}, {"measurement": "Activity", "setting": "Rattus norvegicus [9]", "result": "inactive"}, {"measurement": "inhibition", "setting": "[6]", "result": "Active"}]}, {"smiles": "CC(C)[C@H]1C(=O)N2CCC[C@H]2[C@]2(O)O[C@](NC(=O)[C@@H]3C=C4c5cccc6[nH]cc(c56)C[C@H]4N(C)C3)(C(C)C)C(=O)N12", "note": "[ERGOCORNINE]", "values": [{"measurement": "inhibition (INH)", "setting": "Rattus norvegicus [10]", "result": 60, "unit": "%"}]}, {"smiles": "CN1C[C@@H](c2ccc3c(c2)OCO3)C=C2c3cccc4c3[C@@H](CN4)C[C@H]21", "values": [{"measurement": "Activity", "setting": "Rattus norvegicus [2]", "result": "inactive"}]}, {"smiles": "CN1C[C@H](c2ccc3c(c2)OCO3)C=C2c3cccc4[nH]cc(c34)C[C@H]21", "values": [{"measurement": "Activity", "setting": "Rattus norvegicus [3]", "result": "Active"}, {"measurement": "Activity", "setting": "Rattus norvegicus [2]", "result": "inactive"}, {"measurement": "inhibition", "setting": "Rattus norvegicus [4]", "result": "inactive"}, {"measurement": "5-HT antagonist potency relative to methysergide", "setting": "[5]", "result": 50, "unit": "%"}, {"measurement": "fold change (FC)", "setting": "[8]", "result": 2}]}, {"smiles": "Cc1ccc([C@@H]2C=C3c4cccc5[nH]cc(c45)C[C@H]3N(C)C2)cc1", "values": [{"measurement": "Activity", "setting": "Rattus norvegicus [2]", "result": "inactive"}]}, {"smiles": "Cc1ccc([C@H]2C=C3c4cccc5c4[C@@H](CN5)C[C@H]3N(C)C2)cc1", "values": [{"measurement": "Activity", "setting": "Rattus norvegicus [2]", "result": "inactive"}]}, {"smiles": "COc1ccc([C@@H]2C=C3c4cccc5c4[C@@H](CN5)C[C@H]3N(C)C2)cc1", "values": [{"measurement": "Activity", "setting": "Rattus norvegicus [2]", "result": "inactive"}]}]}
